TbHK1 inh: blocks Trypanosoma brucei hexokinase 1 activity; inhibition, % at 10 µM; recombinant TbHK1, G6PDH-coupled NADH A340; hit rate 0.11% among 220,000; AID 1430;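 active means inhibition of 50% or more in the single-dose primary screen; inactive means inhibition below 50%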
Runt-SMMHC FRET: inhibitors of human RUNX1 Runt domain binding to CBFb-SMMHC; inhibition, % at 20 µM; hit rate 0.74% among 220,000; Cerulean-Runt/Venus-CBFb-SMMHC FRET ratio 530/480, 1 h; AID 1434;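 active means mean inhibition across duplicate retests at 20 µM reaching about 50%, limit read from the data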;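 further: 0% = DMSO wells and 100% = wells with excess untagged CBFb-SMMHC; inhibitors lower the FRET ratio by blocking Runt binding to CBFb-SMMHC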
14-3-3 Bad inh: disrupts binding of bovine 14-3-3 zeta to phospho-Bad peptide; P63103; TR-FRET 14-3-3zeta/Dy647-pBad peptide displacement, 1 h; inhibition, % at 21.7 µM; hit rate 0.71% among 220,000; AID 781;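 active means inhibition above about 70%, limit read from the data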;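 further: 0% = full 14-3-3 plus peptide FRET controls and 100% = background without 14-3-3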
Target sequence (P63103 whole entry, looked up): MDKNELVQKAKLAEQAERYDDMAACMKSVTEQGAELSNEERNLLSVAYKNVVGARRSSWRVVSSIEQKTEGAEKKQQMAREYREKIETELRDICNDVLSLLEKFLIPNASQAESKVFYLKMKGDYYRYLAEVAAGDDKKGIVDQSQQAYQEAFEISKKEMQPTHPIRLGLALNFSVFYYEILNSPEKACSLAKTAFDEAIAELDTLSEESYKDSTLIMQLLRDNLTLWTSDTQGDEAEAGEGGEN
Hck-Nef inh: human Hck-Nef kinase inhibition | AID 463187 | hit rate 0.68% among 220,000 | inhibition, % at 20 µM | Recombinant Hck-YEEI plus Nef, Z-Lyte FRET kinase assay;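 active means Hck-Nef kinase inhibition above about 50%, limit read from the data; inactive means inhibition below that limit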;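 further: 0% = DMSO with Hck plus Nef and 100% = Hck alone without Nef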
RanGTP-Imp inh: inhibitors of RanGTP-importin-beta interaction, primary screen, biochemical, FRET, CFP-Ran, YFP-importin-beta, homogeneous; cell-free CFP-Ran/YFP-importin-beta FRET ratio; inhibition, % (concentration not given with the values); hit rate 1.1% among 300,000;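 active means more than half of the replicate wells show a fall in the fluorescence ratio signal beyond about 16%, limit read from the data, passing the limit was not always enough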;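 further: 0% = DMSO wells and 100% = Ran loaded with GDP instead of GTP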
Runt-CBFb FRET: inhibitors of human RUNX1 Runt domain binding to CBFb; hit rate 0.46% among 220,000; inhibition, % at 20 µM; Cerulean-Runt/Venus-CBFb FRET ratio 530/480, 1 h;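 active means inhibition over about 50% at 20 µM in the single-dose screen, limit read from the data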;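 further: 0% = DMSO wells and 100% = excess unlabeled CBFb competitor control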
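Schedule: protein complex preformed 1 h, compound exposure 1 h, room temperature, dark; test system: Cerulean-labeled Runt domain protein; amount: 100 nM per protein; buffer or medium: Tris 50 mM pH 7.5, KCl, K2SO4, 0.01% BSA; read-out: loss of energy transfer signal; detection: FRET fluorescence; controls: 5 µM unlabeled CBFb as full-inhibition high control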
Starred values were filed as active, the others as inactive; u = inconclusive; x = no result shown; [ ] = another dose, or the depositor's remark. In the library only some 2.2% were active in any assay of this set; here they are far more common.

SMILES | TbHK1 inh | Runt-SMMHC FRET | 14-3-3 Bad inh | Hck-Nef inh | RanGTP-Imp inh | Runt-CBFb FRET
CCOC(=O)c1cnn(CCOC(=O)c2cccs2)c1NC(=O)c1cccs1 | 2 | 1 | 0 | 3 | x | 0
Cc1ccccc1NC(=S)NC1(C)CCS(=O)(=O)C1 (stereo not given) | 33 | -1 | -24 | 1 | -5 | -2
CN1CCN(CCC(=O)N2c3ccccc3Sc3ccc(C(F)(F)F)cc32)CC1 | -1 | -2 | 80* | 0 | -5 | 5
COC(=O)c1ccc(C)c(NC(=O)C(CCSC)NC(=O)c2cc(OC)c(OC)c(OC)c2)c1 (stereo not given) | x | x | x | x | -6 | x
CC(Cc1ccccc1)C(=O)NCc1ccncc1 (stereo not given) | 2 | -2 | -5 | -4 | -1 | 0
CC(C)[C@H](NC(=O)OCc1ccccc1)C(=O)OCC(=O)N1CCN(c2ccccc2)CC1 | x | x | x | x | 0 | x
CCn1nc(NC(=O)c2ccco2)c2cc3cc(C)ccc3nc21 | -7 | 84* | 3 | -10 | 54* | 39
O=C(CN1C(=O)COc2ccccc21)N1CCCC1 | x | x | x | x | -1 | x
Nc1nncn1C(=O)CCc1ccccc1 | -3 | -7 | 3 | 0 | 8 | 1
Cc1ccc(CNC(=O)CCc2nnc(Cc3ccc(-c4ccccc4)cc3)o2)o1 | -8 | -9 | -6 | 27 | 2 | 1
COC(=O)c1c(NC(=O)C2COc3ccccc3O2)sc2c1CCN(Cc1ccccc1)C2 (stereo not given) | -6 | 50 | -6 | 1 | 69* | 29
Cc1ccc2[nH]c3ccccc3c(=O)c2c1 | x | x | x | x | 114* | x
O=C(Nc1cccnc1)c1ccc(S(=O)(=O)c2ccc(Cl)cc2)cc1 | 2 | 4 | 85* | 14 | 6 | -2
CC(C)N1C(=O)/C(=C\c2nc3ccccc3c(=O)[nH]2)c2ccccc21 | 27 | -31 | 50 | 4 | x | -13
CC[N+](CC)(CC)CCCCOc1ccc2c(c1)C(=O)c1cc(OCCCC[N+](CC)(CC)CC)ccc1-2 | -5 | 4 | 15 | 2 | 8 | -2
O=C1C2C3CCC(O3)C2C(=O)N1c1cccc(O)c1 (stereo not given) | x | x | x | x | 33* | x
COC(=O)c1ccccc1NC(=O)CSc1nnc(-c2cccc(NC(C)=O)c2)n1C | -1 | -2 | 2 | 1 | 2 | 2
CC(=O)NC1C(=O)N=C(SC(C)C(=O)Nc2cccc(Cl)c2)NC1=O (stereo not given) | -3 | 5 | 87* | -2 | -1 | 3
CN(/N=C/c1cc(Cl)cc(Cl)c1O)C(=S)NC(C)(C)C | -24 | 90* | -16 | -92 | 5 | 36
Cc1csc(SCC(=O)NC(=O)NCCC(C)C)n1 | 1 | 2 | -5 | -1 | 7 | -2
CCCCN(C(=O)/C=C/c1ccco1)c1c(N)n(CCC)c(=O)[nH]c1=O | -8 | 15 | -8 | -3 | 1 | 8
COc1ccc(C2/C=C\CN(C(=O)C3CCCC3)[C@H](Cc3ccccc3)C(=O)N2Cc2ccc(F)cc2)cc1 (stereo not given in full) | 2 | -1 | -5 | 21 | 2 | 2
O=C(Nc1nccs1)c1ccc(Cl)cc1[N+](=O)[O-] | -6 | -2 | 2 | 0 | 3 | x
CCC(=O)Oc1ccc2c(C)cc(=O)oc2c1C(=O)CC | -28 | -1 | 5 | 154* | 1 | 6
Cc1ccc(S(=O)(=O)c2cc3c(=O)n4ccccc4nc3n(C)c2=N)cc1 | -12 | 62* | 0 | -2 | 174* | 97*
SMILES | TbHK1 inh | Runt-SMMHC FRET | 14-3-3 Bad inh | Hck-Nef inh | RanGTP-Imp inh | Runt-CBFb FRET
O=S(=O)(Nc1ccc(Cl)cc1)c1ccc2c(c1)CCO2 | 36 | -1 | 98* | -14 | 0 | 0
N=C(N)SCc1cn(-c2ccccc2)nc1-c1ccc(Br)cc1 | 17 | 2 | 75* | 13 | 3 | -3
CCOc1ccc(C2=C/C(=C/c3cccnc3)C(=O)O2)cc1 | -11 | 78 | 6 | -3 | 29* | 12
Cc1ccccc1Cn1cc(NC(=O)c2cc3nc(-c4ccco4)cc(C(F)(F)F)n3n2)cn1 | -18 | -86 | -3 | 4 | 30* | -5
O=Cc1ccc(N2N=C(c3ccccc3)CC2c2ccccc2)cc1 (stereo not given) | x | x | x | x | 8 | x
Cc1cc(N2C(=O)C(O)=C(C(=O)c3ccc(C)o3)C2c2ccc([N+](=O)[O-])cc2)no1 (stereo not given) | x | x | x | x | 0 | x
O=C(CSc1nc2ncc(Cl)cc2[nH]1)NCC(=O)Nc1ccc(F)c(F)c1F | -6 | -1 | 0 | 61* | 7 | -1
COc1cccc(C=Nc2ccccc2C(=O)Nc2nccs2)c1OC | -1 | 52* | 10 | 6 | 10 | 24
CCC(=O)c1cc2c(C)cc(=O)oc2c(C)c1O | 2 | 65 | 10 | -1 | 2 | 27
COc1ccccc1OCC(O)CN1CCN(C(=O)c2ccccc2)CC1 (stereo not given) | x | x | x | x | -2 | x
CC(=O)C1=C(c2ccccc2)OC(N)=C(C#N)C1c1ccccc1F (stereo not given) | -7 | -6 | 0 | 9 | 2 | -5
COc1ccc(CCN(C)C2CCCN(C(=O)c3sccc3C)C2)cc1OC (stereo not given) | x | x | x | x | -1 | x
O=C(O)c1cc(S(=O)(=O)O)cc(Nc2c3ccccc3nc3ccccc23)c1O | x | x | x | x | 102* | x
CCCc1cc(C(=O)Cc2nc3ccccc3s2)c(O)cc1O | -19 | -21 | 1 | 10 | 112* | x
O=C(O)c1ccc2oc(=O)c(S(=O)(=O)c3ccc(F)cc3)cc2c1 | x | x | x | x | 1 | x
COc1cc(OC)c2c(O)c3c(c(-c4c5c(c(O)c6c(OC)cc(OC)cc46)CO[C@@H](C)[C@H]5O)c2c1)[C@H](O)[C@H](C)OC3 | 31 | 4 | 44 | 51* | u | 12
C=CCn1c(SCC(=O)Nc2ncc(Cc3cc(C(F)(F)F)ccc3Cl)s2)nnc1-c1ccncc1 | 3 | 8 | 53 | 3 | -4 | 3
COc1ccc(CCNS(=O)(=O)c2ccc3c(c2)OCCO3)cc1 | 1 | 2 | 84* | 6 | -1 | 1
Cn1c(=O)oc2cc(S(=O)(=O)N3CCOCC3)ccc21 | 4 | -1 | -6 | 1 | 0 | 0
O=C(CN1CCN(c2ccccc2)CC1)Nc1ccccc1C(F)(F)F | -2 | -4 | 4 | 2 | 1 | 80*
CN(C)CCC(=O)N1c2ccccc2Sc2ccc(C(F)(F)F)cc21 | x | x | x | x | 1 | x
Cc1ccc2nc(NCCO)nc(-c3ccccc3)c2c1 | 1 | 42 | 3 | 10 | 29* | 32
O=C(/C=C/c1ccccc1)N/C(=C/c1ccccc1)C(=O)N1CCCCC1 | -24 | 3 | -15 | -2 | -1 | -2

From PubChem
